Assay results from ChEMBL document CHEMBL3758131, “Towards new 5-HT7 antagonists among arylsulfonamide derivatives of (aryloxy)ethyl-alkyl amines: Multiobjective based design, synthesis, and antidepressant and anxiolytic properties” (Eur J Med Chem, 2016).

Columns and labels:
[1] = system: Mus musculus; test: Antidepressant activity in C57BL/6J mouse assessed as number of events at 5 mg/kg, ip measured over 6 mins by tail suspension test (reference value: 1325.1 +/- 77.8 to 1773.4 +/- 109.9); assay type: functional
[2] = molecular target: T1, 5-hydroxytryptamine receptor 7 (Homo sapiens, UniProt P34969); test: Antagonist activity at human 5-HT7B receptor expressed in […] cells assessed as inhibition of 5-CT induced cAMP production at 10^-6 M after 30 mins by TR-FRET assay; assay type: functional, cell-based
T1 sequence (P34969 whole entry): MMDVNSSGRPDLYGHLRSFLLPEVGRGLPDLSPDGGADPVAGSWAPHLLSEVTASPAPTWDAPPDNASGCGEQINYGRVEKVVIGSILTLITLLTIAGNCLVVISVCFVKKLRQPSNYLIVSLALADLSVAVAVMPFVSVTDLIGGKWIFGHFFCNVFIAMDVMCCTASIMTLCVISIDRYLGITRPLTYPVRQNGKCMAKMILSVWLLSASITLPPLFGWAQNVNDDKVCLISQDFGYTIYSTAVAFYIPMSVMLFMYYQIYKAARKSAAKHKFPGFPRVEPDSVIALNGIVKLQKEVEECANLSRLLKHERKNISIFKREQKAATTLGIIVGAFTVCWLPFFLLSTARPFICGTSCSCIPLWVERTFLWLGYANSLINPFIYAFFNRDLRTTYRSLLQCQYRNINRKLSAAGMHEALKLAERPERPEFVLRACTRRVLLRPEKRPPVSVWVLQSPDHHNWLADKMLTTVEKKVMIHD

[3] = molecular target: T1, 5-hydroxytryptamine receptor 7; test: Displacement of [3H]-5-CT from human 5-HT7B receptor expressed in HEK293 cells after 1 hr; assay type: cell-based
How it was run: (§1)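 Competition binding on membranes from HEK293 cells stably expressing human 5-HT7b or 5-HT1A. Incubation 1 h, at 37 °C for 5-HT7b and at room temperature for 5-HT1A. Non-specific binding defined with 10 µM 5-HT.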

[4] = molecular target: T2, 5-hydroxytryptamine receptor 1A (Homo sapiens, UniProt P08908); test: Displacement of [3H]-8-OH-DPAT from human 5-HT1A receptor expressed in HEK293 cells after 1 hr; assay type: cell-based; how it was run: as §1
T2 sequence (P08908 whole entry): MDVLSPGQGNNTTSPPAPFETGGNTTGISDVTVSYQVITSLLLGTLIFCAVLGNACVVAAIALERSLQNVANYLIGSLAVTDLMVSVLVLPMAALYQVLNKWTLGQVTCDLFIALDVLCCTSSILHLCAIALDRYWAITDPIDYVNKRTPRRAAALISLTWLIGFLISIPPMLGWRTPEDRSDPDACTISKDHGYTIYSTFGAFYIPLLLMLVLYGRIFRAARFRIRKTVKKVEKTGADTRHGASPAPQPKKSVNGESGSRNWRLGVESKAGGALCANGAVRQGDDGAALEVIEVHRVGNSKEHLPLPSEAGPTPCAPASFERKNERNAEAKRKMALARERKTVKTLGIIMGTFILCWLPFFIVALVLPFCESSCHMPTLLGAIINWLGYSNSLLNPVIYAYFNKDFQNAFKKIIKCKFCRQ

[5] = system: Mus musculus; test: Antidepressant activity in C57BL/6J mouse assessed as average force at 5 mg/kg, ip measured over 6 mins by tail suspension test (reference value: 0.281 +/- 0.018 to 0.359 +/- 0.027 N); assay type: functional

Q: How did the Activity [1] turn out when `O=S(=O)(NC1CCN(CCOc2ccccc2C2CCCC2)CC1)c1cccc(F)c1` was run?
A: Its Activity is 1682.

Q: What about the inhibition [2] of the same compound?
A: Its inhibition is 90%.

Q: And the Ki [3]?
A: The Ki was 19 nM.

Q: And the Ki [4]?
A: The Ki was 545 nM.

Q: And the Activity [5]?
A: The Activity was 0.426 N.
